Measured values taken from ChEMBL document CHEMBL4387724, “2-Pyridineformamide N(4)-ring incorporated thiosemicarbazones inhibit MCF-7 cells by inhibiting JNK pathway” (Bioorg Med Chem Lett, 2019).

Key:
HeLa [1] = assay: Cytotoxicity against human HeLa cells assessed as reduction in cell growth at 10 uM incubated for 72 hrs by MTT assay relative to control; assay type: functional; details: read-out: GI
Method in brief: (§1)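 Cells grown in DMEM with 10% FBS and penicillin-streptomycin at 37 °C, 5% CO2, seeded at 3000 cells/well and attached overnight. Screening series given at 1, 3, 10, 100 μM; follow-up agent at 100 nM–3 μM; both 72 h, with 0.1% DMSO vehicle. MTT (5 mg/mL stock) added for 3 h at 37 °C, formazan dissolved in DMSO, absorbance read at 570 nm. Viability expressed as % of DMSO-treated wells from replicates.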

A-431 [2] = assay: Cytotoxicity against human A431 cells assessed as reduction in cell growth at 1 uM incubated for 72 hrs by MTT assay relative to control; assay type: functional; details: A-431, 72 h, read-out: GI; method in brief: as §1
HeLa [3] = assay: Cytotoxicity against human HeLa cells assessed as reduction in cell growth at 1 uM incubated for 72 hrs by MTT assay relative to control; assay type: functional; details: read-out: GI; method in brief: as §1
MCF7 [4] = assay: Cytotoxicity against human MCF7 cells assessed as reduction in cell growth at 10 uM incubated for 72 hrs by MTT assay relative to control; assay type: functional; details: MCF7, 72 h, read-out: GI; method in brief: as §1
A-431 [5] = assay: Cytotoxicity against human A431 cells assessed as reduction in cell growth at 3 uM incubated for 72 hrs by MTT assay relative to control; assay type: functional; details: A-431, 72 h, read-out: GI; method in brief: as §1
A-375 [6] = assay: Cytotoxicity against human A375 cells assessed as reduction in cell growth at 1 uM incubated for 72 hrs by MTT assay relative to control; assay type: functional; details: A-375, 72 h, read-out: GI; method in brief: as §1
HeLa [7] = assay: Cytotoxicity against human HeLa cells assessed as reduction in cell growth at 30 uM incubated for 72 hrs by MTT assay relative to control; assay type: functional; details: read-out: GI
A-431 [8] = assay: Cytotoxicity against human A431 cells assessed as reduction in cell growth at 10 uM incubated for 72 hrs by MTT assay relative to control; assay type: functional; details: A-431, 72 h, read-out: GI; method in brief: as §1
HeLa [9] = assay: Cytotoxicity against human HeLa cells assessed as reduction in cell growth incubated for 72 hrs by MTT assay; assay type: functional, cell-based; method in brief: as §1
HeLa [10] = assay: Cytotoxicity against human HeLa cells assessed as reduction in cell growth at 3 uM incubated for 72 hrs by MTT assay relative to control; assay type: functional; details: read-out: GI; method in brief: as §1
A-431 [11] = assay: Cytotoxicity against human A431 cells assessed as reduction in cell growth incubated for 72 hrs by MTT assay; assay type: functional, cell-based; details: A-431, 72 h; method in brief: as §1
MCF7 [12] = assay: Cytotoxicity against human MCF7 cells assessed as reduction in cell growth incubated for 72 hrs by MTT assay; assay type: functional, cell-based; details: MCF7, 72 h; method in brief: as §1
A-431 [13] = assay: Cytotoxicity against human A431 cells assessed as reduction in cell growth at 100 uM incubated for 72 hrs by MTT assay relative to control; assay type: functional; details: A-431, 72 h, read-out: GI; method in brief: as §1
MCF7 [14] = assay: Cytotoxicity against human MCF7 cells assessed as reduction in cell growth at 100 uM incubated for 72 hrs by MTT assay relative to control; assay type: functional; details: MCF7, 72 h, read-out: GI; method in brief: as §1
MCF7 [15] = assay: Cytotoxicity against human MCF7 cells assessed as reduction in cell growth at 1 uM incubated for 72 hrs by MTT assay relative to control; assay type: functional; details: MCF7, 72 h, read-out: GI; method in brief: as §1
A-375 [16] = assay: Cytotoxicity against human A375 cells assessed as reduction in cell growth at 100 uM incubated for 72 hrs by MTT assay relative to control; assay type: functional; details: A-375, 72 h, read-out: GI; method in brief: as §1
HeLa [17] = assay: Cytotoxicity against human HeLa cells assessed as reduction in cell growth at 100 uM incubated for 72 hrs by MTT assay relative to control; assay type: functional; details: read-out: GI; method in brief: as §1
A-375 [18] = assay: Cytotoxicity against human A375 cells assessed as reduction in cell growth incubated for 72 hrs by MTT assay; assay type: functional, cell-based; details: A-375, 72 h; method in brief: as §1
MCF7 [19] = assay: Cytotoxicity against human MCF7 cells assessed as reduction in cell growth at 3 uM incubated for 72 hrs by MTT assay relative to control; assay type: functional; details: MCF7, 72 h, read-out: GI; method in brief: as §1
MCF7 [20] = assay: Cytotoxicity against human MCF7 cells assessed as reduction in cell growth at 30 uM incubated for 72 hrs by MTT assay relative to control; assay type: functional; details: MCF7, 72 h, read-out: GI
A-375 [21] = assay: Cytotoxicity against human A375 cells assessed as reduction in cell growth at 10 uM incubated for 72 hrs by MTT assay relative to control; assay type: functional; details: A-375, 72 h, read-out: GI; method in brief: as §1
A-375 [22] = assay: Cytotoxicity against human A375 cells assessed as reduction in cell growth at 30 uM incubated for 72 hrs by MTT assay relative to control; assay type: functional; details: A-375, 72 h, read-out: GI
A-431 [23] = assay: Cytotoxicity against human A431 cells assessed as reduction in cell growth at 30 uM incubated for 72 hrs by MTT assay relative to control; assay type: functional; details: A-431, 72 h, read-out: GI
A-375 [24] = assay: Cytotoxicity against human A375 cells assessed as reduction in cell growth at 3 uM incubated for 72 hrs by MTT assay relative to control; assay type: functional; details: A-375, 72 h, read-out: GI; method in brief: as §1

SMILES | inhibition of growth at 10 µM (HeLa [1]) [%] | inhibition of growth at 1 µM (A-431 [2]) [%] | inhibition of growth at 1 µM (HeLa [3]) [%] | inhibition of growth at 10 µM (MCF7 [4]) [%] | inhibition of growth at 3 µM (A-431 [5]) [%] | inhibition of growth at 1 µM (A-375 [6]) [%] | inhibition of growth at 30 µM (HeLa [7]) [%] | inhibition of growth at 10 µM (A-431 [8]) [%] | IC50 (HeLa [9]) [µM] | inhibition of growth at 3 µM (HeLa [10]) [%] | IC50 (A-431 [11]) [µM] | IC50 (MCF7 [12]) [µM] | inhibition of growth at 100 µM (A-431 [13]) [%] | inhibition of growth at 100 µM (MCF7 [14]) [%] | inhibition of growth at 1 µM (MCF7 [15]) [%] | inhibition of growth at 100 µM (A-375 [16]) [%] | inhibition of growth at 100 µM (HeLa [17]) [%] | IC50 (A-375 [18]) [µM] | inhibition of growth at 3 µM (MCF7 [19]) [%] | inhibition of growth at 30 µM (MCF7 [20]) [%] | other results
Cc1cccc(/C(N)=N/NC(=S)N2CCOCC2)n1 | 85.4 | 47.2 | 25.7 | 39.1 | 45.8 | 30.2 | 86.9 | 68.1 | 2.2 | 65.7 | 4.3 | 21.5 | 84.8 | 74.7 | 11.7 | 83.8 | 82.4 | 14 | 21.6 | 57.8 | inhibition of growth at 10 µM (A-375 [21]): 43.6%; inhibition of growth at 30 µM (A-375 [22]): 74.3%; inhibition of growth at 30 µM (A-431 [23]): 80%; inhibition of growth at 3 µM (A-375 [24]): 34.7%
N/C(=N\NC(=S)N1CCCCC1)c1ccccn1 | 55.7 | 24.4 | 15.5 | 53.1 | 27 | 72.5 | 76.9 | 68.1 | 3.8 | 49.2 | 6.9 | 8.5 | 85.6 | 77.7 | 15.4 | 88.5 | 86 | 0.68 | 38.6 | 69.3 | inhibition of growth at 10 µM (A-375 [21]): 85.8%; inhibition of growth at 30 µM (A-375 [22]): 87%; inhibition of growth at 30 µM (A-431 [23]): 79.7%; inhibition of growth at 3 µM (A-375 [24]): 86.5%
N/C(=N\NC(=S)N1CCCCCC1)c1ccccn1 | 67.4 | 18.8 | 21.3 | 62.2 | 50.3 | 67 | 82.9 | 67 | 6 | 36.6 | 3 | 2.6 | 77.5 | 84 | 25.3 | 89 | 88.7 | 0.74 | 56 | 76.5 | inhibition of growth at 10 µM (A-375 [21]): 86.5%; inhibition of growth at 30 µM (A-375 [22]): 90%; inhibition of growth at 30 µM (A-431 [23]): 72.3%; inhibition of growth at 3 µM (A-375 [24]): 78.6%
N/C(=N\NC(=S)N1CCCCCC1)c1ccc(F)cn1 | 83.2 | 50.3 | 50 | 26.8 | 62.4 | 51.8 | 84.5 | 64.4 | 0.9 | 65.1 | 1 | 21.1 | 83.5 | 79 | 16.8 | 85.7 | 85.6 | 0.96 | 24.3 | 68.2 | inhibition of growth at 10 µM (A-375 [21]): 72.2%; inhibition of growth at 30 µM (A-375 [22]): 80%; inhibition of growth at 30 µM (A-431 [23]): 81.3%; inhibition of growth at 3 µM (A-375 [24]): 66.6%
Cc1ccnc(/C(N)=N/NC(=S)N2CCCCCC2)c1 | 55.8 | 36.3 | 43.2 | 60.3 | 36.1 | 61.9 | 69.9 | 55.5 | 7 | 41.9 | 8 | 6.9 | 71 | 65.4 | 18.2 | 77 | 91.6 | 0.8 | 36.3 | 75.9 | inhibition of growth at 10 µM (A-375 [21]): 70.6%; inhibition of growth at 30 µM (A-375 [22]): 76.5%; inhibition of growth at 30 µM (A-431 [23]): 63.4%; inhibition of growth at 3 µM (A-375 [24]): 70%
Cc1ccnc(/C(N)=N/NC(=S)N2CCCCC2)c1 | 62.1 | 31.1 | 15.3 | 40.7 | 36.5 | 33.5 | 69.1 | 39.7 | 7.7 | 23.9 | 18.9 | 18.8 | 77.6 | 80.1 | 21.2 | 85.6 | 70.8 | 1.9 | 29.4 | 61.7 | inhibition of growth at 10 µM (A-375 [21]): 81.2%; inhibition of growth at 30 µM (A-375 [22]): 80%; inhibition of growth at 30 µM (A-431 [23]): 62.8%; inhibition of growth at 3 µM (A-375 [24]): 69.5%
Cc1cccc(/C(N)=N/NC(=S)N2CCCCCC2)n1 | 71.7 | 42.8 | 49.5 | 21.5 | 44.1 | 39.6 | 81.2 | 45.8 | 1 | 63.6 | 14.7 | 54.7 | 76.7 | 70.2 | 6.3 | 80.9 | 82.7 | 1.8 | 15.7 | 38.8 | inhibition of growth at 10 µM (A-375 [21]): 79.9%; inhibition of growth at 30 µM (A-375 [22]): 70.3%; inhibition of growth at 30 µM (A-431 [23]): 63.5%; inhibition of growth at 3 µM (A-375 [24]): 64.5%
N/C(=N\NC(=S)N1CCN(c2ccccn2)CC1)c1ccc(F)cn1 | 80 | 31.1 | 22.5 | 35.8 | 43 | 49.3 | 87 | 47.4 | 2 | 77.3 | 13.4 | 22 | 77.1 | 74.3 | 13.4 | 76.2 | 83 | 1.4 | 27.1 | 58.6 | inhibition of growth at 10 µM (A-375 [21]): 56.8%; inhibition of growth at 30 µM (A-375 [22]): 73.2%; inhibition of growth at 30 µM (A-431 [23]): 62.3%; inhibition of growth at 3 µM (A-375 [24]): 53.1%
Cc1cccc(/C(N)=N/NC(=S)N2CCSCC2)n1 | 67.6 | 42.8 | 46.5 | 22.5 | 51.7 | 47.2 | 85.3 | 53.2 | 1.8 | 54.6 | 2.6 | > 100 | 80.7 | 46.8 | 7.3 | 77.4 | 81.6 | 1.4 | 20.6 | 38.6 | inhibition of growth at 10 µM (A-375 [21]): 62.6%; inhibition of growth at 30 µM (A-375 [22]): 73.1%; inhibition of growth at 30 µM (A-431 [23]): 64.5%; inhibition of growth at 3 µM (A-375 [24]): 60.1%
